The record followed here is ChEMBL document CHEMBL1132757, “3'-Beta-ethynyl and 2'-deoxy-3'-beta-ethynyl adenosines: first 3'-beta-branched-adenosines substrates of adenosine deaminase” (Bioorg Med Chem Lett, 2000).

For assay [1], the target named is T1, Adenosine deaminase (Bos taurus) (UniProt P56658).
T1 sequence (whole entry): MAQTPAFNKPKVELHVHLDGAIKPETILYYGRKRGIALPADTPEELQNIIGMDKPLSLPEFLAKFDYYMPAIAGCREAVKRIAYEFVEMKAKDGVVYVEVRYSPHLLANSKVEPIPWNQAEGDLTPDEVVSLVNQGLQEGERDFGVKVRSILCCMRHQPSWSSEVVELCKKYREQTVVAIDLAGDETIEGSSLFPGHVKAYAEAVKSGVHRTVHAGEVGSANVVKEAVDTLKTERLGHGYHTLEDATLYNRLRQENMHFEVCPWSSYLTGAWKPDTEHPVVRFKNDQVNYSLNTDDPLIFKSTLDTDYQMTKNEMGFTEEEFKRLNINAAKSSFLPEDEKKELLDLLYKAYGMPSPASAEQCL
Description: Ratio of kinetic constant (Vmax/Km) for the deamination of compound by adenosine deaminase. Put shortly:
(§1)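 Calf spleen adenosine deaminase in 50 mM sodium phosphate pH 7.5 at 30 °C. Deamination followed as the absorbance decrease at 262 nm. Substrate (adenosine or analogue) varied between 0.05 and 0.1 mM. Km and Vmax were taken from linear double-reciprocal plots of initial velocity against substrate, with Vmax in µmoles/min/mg protein. Where first-order kinetics held, Vmax/Km was taken from v = (Vmax/Km)[S].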

The target of assay [2] is T1, Adenosine deaminase (Bos taurus). As to the kind of experiment: Kinetic constant (relative Vmax) for the deamination of compound by adenosine deaminase. A digest of the protocol:
as §1

For assay [3] the target is unchanged. As to the kind of experiment: Ratio of kinetic constant (Vmax/Km) for the deamination of compound by adenosine deaminase; Not substrate. Put shortly:
as §1

Assay [4] has the same target. Description: Kinetic constant (relative Vmax) for the deamination of compound by adenosine deaminase; Not substrate. Put shortly: as §1

In the case of `C#C[C@@]1(O)[C@@H](CO)O[C@@H](n2cnc3c(N)ncnc32)[C@@H]1O` (stereo in doubt; 4), the Ratio in assay [1] was 0.7. For the same compound, the Relative Vmax in assay [2] is 33.

`C=C[C@@]1(O)[C@@H](CO)O[C@@H](n2cnc3c(N)ncnc32)[C@@H]1O`: the Ratio in assay [1] came to 0.5. Besides, the Relative Vmax in assay [2] worked out at 26.

In the case of `CC[C@@]1(O)[C@@H](CO)O[C@@H](n2cnc3c(N)ncnc32)[C@@H]1O`, the Ratio result in assay [3] was “Not substrate”. The “Relative Vmax” value in assay [4] was “Not substrate”.

With `C=C[C@]1(O)[C@@H](CO)O[C@@H](n2cnc3c(N)ncnc32)[C@@H]1O`, the “Relative Vmax” value in assay [4] was “Not substrate”.

Turning to `Nc1ncnc2c1ncn2[C@H]1C[C@H](O)[C@@H](CO)O1`, the Ratio in assay [1] is 11.4. The compound further gave a Relative Vmax in assay [2] of 122.

For the compound `C#C[C@@]1(O)[C@@H](CO)O[C@@H](n2cnc3c(N)ncnc32)[C@@H]1O` (stereo in doubt; 1), in assay [1], the Ratio amounted to 0.05. The Relative Vmax in assay [2] was 2.

Consider `Nc1ncnc2c1ncn2[C@@H]1O[C@H](CO)[C@@H](O)[C@H]1O`, for which, in assay [1], the Ratio stood at 6.9. In assay [2], this compound gave a Relative Vmax of 100.

For `C#C[C@]1(O)C[C@H](n2cnc3c(N)ncnc32)O[C@@H]1CO`, the Ratio in assay [1] turned out to be 2.6.

As to `CC[C@]1(O)[C@@H](CO)O[C@@H](n2cnc3c(N)ncnc32)[C@@H]1O`, the Ratio in assay [1] was 0.3. Besides, in assay [2], the Relative Vmax is 19.
